This note sets out measurements from ChEMBL document CHEMBL5104125, “Copper chelating cyclic peptidomimetic inhibits Aβ fibrillogenesis” (RSC Med Chem, 2022).

Data set [1] addresses Amyloid-beta precursor protein (Homo sapiens) (UniProt P05067). The data set can be described thus: Inhibition of amyloid beta (1 to 40) (unknown origin) aggregation at 0.5 M incubated for 6 days by thioflavin S based fluorescence analysis relative to control. The settings on record: time 6.0 day.
The target is the same in data set [2]. The data set can be described thus: Inhibition of amyloid beta (1 to 40) (unknown origin) aggregation at 1 M incubated for 6 days by thioflavin S based fluorescence analysis relative to control. The settings on record: time 6.0 day.
Data set [3] has the same target. Put plainly: Inhibition of amyloid beta (1 to 40) (unknown origin) aggregation at 2 M incubated for 6 days by thioflavin S based fluorescence analysis relative to control. To be noted: time 6.0 day. The method in brief: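 Aβ1-40 (40 μM) co-incubated with 0.5-, 1- or 2-fold molar excess of peptide in PBS pH 7.4 at 37 °C for six days; ThT fluorescence monitored over time. Experiment done thrice, with two sets per solution and three readings per set.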

Data set [4] can be described thus: Cytotoxicity against mouse Neuro2a cells assessed as reduction in cell viability by MTT assay. It is filed as toxicity, cell-based, N2a. The method in brief:
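Neuro2a mouse neuronal cells treated with fluorescently labelled peptides; viability read by MTT after 24 h. IC50 calculated from linear regression of viability versus concentration.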
A general note: Formazan colour is commonly taken as a measure of viable cells.

A short description of data set [5]: Drug uptake in mouse Neuro2a cells assessed as drug co-localization in cell at 100 uM in presence of PA19fCP-FI by confocal microscopy. The class given is ADME, cell-based. The settings on record: n2a. The method in brief: (§1)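 Neuro2a cells treated with fluorescein- or Rhodamine B-labelled peptide at 100 μM, alone or together. Green and red fluorescence imaged in bright and dark field at 20×. Co-localization checked by confocal imaging at 63×, with green and red channels captured separately and then merged.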

The nature of data set [6]: Drug uptake in mouse Neuro2a cells assessed as drug internalization in cytoplasm at 100 uM by confocal microscopy. The class given is ADME. To be noted: n2a. The method in brief: as §1
The target of data set [7] is Amyloid-beta precursor protein (Homo sapiens) (UniProt P05067). The data set can be described thus: Inhibition of amyloid beta (1 to 40) (unknown origin) aggregation assessed as reduction in beta sheet conformation at 2 M incubated for 6 days by circular dichroism analysis. To be noted: time 6.0 day.
The target is the same in data set [8]. The data set can be described thus: Inhibition of amyloid beta (1 to 40) (unknown origin) aggregation assessed as reduction in fibrillar assembly at 2 M incubated for 6 days by TEM analysis. The settings on record: time 6.0 day. The method in brief:
(§2)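 Aβ1-40 (40 μM) co-incubated with 2-fold molar excess of peptide in PBS pH 7.4 at 37 °C for six days. TEM images (200 nm scale) and Congo red-stained birefringence images (20 μm scale) captured.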

Data set [9] shares this target. The data set can be described thus: Inhibition of amyloid beta (1 to 40) (unknown origin) aggregation assessed as bright green-gold birefringence at 2 M incubated for 6 days by Congo-red staining based image analysis. To be noted: time 6.0 day. In outline: as §2
Data set [10] has the same target. The data set can be described thus: Inhibition of amyloid beta (1 to 40) (unknown origin) aggregation assessed as reduction in beta sheet conformation at 2 M incubated for 6 days by FTIR analysis. To be noted: time 6.0 day.
For data set [11], the species on record is Homo sapiens. The data set can be described thus: Binding affinity to Rhodamine B labelled amyloid beta (9-21 residues) (unknown origin) assessed as increase in fluorescence intensity of Rhodamine B at 20 uM incubated for 24 hrs by FRET analysis (Rvb= 601 nm). The method in brief: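 FRET between fluorescein-labelled cyclic peptide (donor) and Rhodamine B-labelled Aβ9-21 model peptide (acceptor), mixed 1:1, ~20 μM each in PBS (50 mM, pH 7.4), incubated 24 h at 37 °C. Donor and mixture excited at 492 nm, acceptor alone at 567 nm; emission spectra recorded. Representative of several independent repeats.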

Data set [12] is described as follows: Drug uptake in mouse Neuro2a cells assessed as drug co-localization in cell at 100 uM in presence of MA.beta-RhB by confocal microscopy. The class given is ADME, cell-based. To be noted: n2a. In outline: as §1
Data set [13] can be described thus: Drug uptake in mouse Neuro2a cells assessed as drug internalization in cell membrane at 100 uM by confocal microscopy. The class given is ADME. The settings on record: n2a. The method in brief: as §1
Data set [14] concerns the target Amyloid-beta precursor protein (Homo sapiens) (UniProt P05067). The data set can be described thus: Inhibition of amyloid beta (1 to 40) (unknown origin) aggregation assessed as increase in size of off-target aggregated species at 80 uM incubated upto 24 hr by DLS analysis. In outline: (§3)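 Aβ1-40 (40 μM) alone or with 2 equivalents of peptide, incubated at pH 7.4, 37 °C. DLS size distribution and TEM morphology (500 nm scale) recorded at 1, 6, 12 and 24 h.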

The nature of data set [15]: Metal chelating activity assessed as compound-Cu2+ complex formation by measuring red shift at 2:1 ratio in presence of CuSO4 by UV-Vis spectra analysis (Rvb= 264 nm).
Data set [16] is filed under the species Homo sapiens. Put plainly: Metal chelating activity assessed as extraction of Cu2+ from amyloid beta (1 to 40) (unknown origin)-Cu2+ complex by measuring fluorescence of Tyr10 at 80 uM incubated for 36 hrs by tyrosine intrinsic fluorescence assay. In outline:
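Aβ1-40 (40 μM) in PBS (50 mM, pH 7.4), with Cu2+ added at 40 μM, then peptide at 80 μM (1:1:2). Tyr10 intrinsic fluorescence emission read at 308 nm and expressed as normalized fluorescence intensity.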

Data set [17] is described as follows: Metal chelating activity assessed as compound-Cu2+ complex formation by measuring red shift at 1:1 ratio in presence of CuSO4 by UV-Vis spectra analysis (Rvb= 265 nm).
The target in data set [18] is Amyloid-beta precursor protein (Homo sapiens) (UniProt P05067). The data set can be described thus: Inhibition of amyloid beta (1 to 40) (unknown origin) aggregation assessed as off-pathway aggregated species at 80 uM incubated upto 24 hr by TEM analysis. To be noted: TDE = time-dependent effect. The method in brief:
as §3

Data set [19] can be described thus: Metal chelating activity assessed as compound-Zn2+ complex formation by measuring red shift at 2:1 ratio in presence of ZnCl2 by UV-Vis spectra analysis (Rvb= 264 nm).
Data set [20] is described as follows: Metal chelating activity assessed as compound-Cu2+ complex formation by measuring exothermic event at 50 uM in presence of CuSO4 by isothermal titration calorimetry assay. In outline: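 ITC at 27 °C in 20 mM Tris-HCl pH 7.4. Metal solution (1.5 mM) in the syringe was titrated into peptide (50 μM) in the cell over 30 injections. Heats of dilution of metal into buffer were subtracted. ΔH, ΔS, K and n were fitted with a sequential two-site binding model.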
On the technique in general: Isothermal titration calorimetry measures the heat released or taken up as one component is titrated into another.

Data set [21] can be described thus: Metal chelating activity assessed as compound-Cu2+ complex formation by measuring deviation in g values at 1 to 2 M in presence of CuSO4 by electron spin resonance analysis. To be noted: dose 1-2 M. The method in brief: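 ESR spectra recorded at room temperature on Cu2+ solution (5 mM) alone and with 1- or 2-fold molar ratio of peptide; g values read.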
For data set [22], the target named is Amyloid-beta precursor protein (Homo sapiens) (UniProt P05067). The data set can be described thus: Inhibition of Cu2+ induced amyloid beta (1 to 40) (unknown origin) aggregation assessed as reduction in fibrils at 80 uM incubated for 36 hrs in presence of CuSO4 by thioflavin S based fluorescence analysis. To be noted: in the assay text read “thioflavin T” for “thioflavin S”. The method in brief:
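Aβ1-40 (40 μM) with CuSO4 (40 μM) and test peptide (80 μM) in PBS pH 7.4, 37 °C, 36 h. ThT fluorescence read at ex 440 nm / em 485 nm, with ThT-plus-PBS reference subtracted. Mean of three independent experiments ± SD.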

Data set [23] is described as follows: Metal chelating activity assessed as compound-Zn2+ complex formation by measuring red shift at 1:1 ratio in presence of ZnCl2 by UV-Vis spectra analysis (Rvb= 265 nm).
The next data set deals with Lipid bilayer. Put plainly: Inhibition of membrane destabilization in carboxyfluorescein dye entrapped large unilamellar vesicle assessed as decrease in amyloid beta (1-40) induced carboxyfluorescein leakage upto 48 hrs by TEM analysis. The settings on record: in the assay text read “by fluorescence analysis” for “by TEM analysis”. In outline:
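Carboxyfluorescein-loaded LUVs in PBS (50 mM) exposed to pre-incubated Aβ1-40 alone or Aβ1-40 with peptide (1:2). Final lipid 50 μM, Aβ1-40 2.5 μM (peptide:lipid 1:20), 37 °C. Dye leakage measured by fluorescence at intervals from 1 to 48 h; untreated LUV as control.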

Data set [24] deals with Amyloid-beta precursor protein (Homo sapiens) (UniProt P05067). The data set can be described thus: Inhibition of Cu2+ induced amyloid beta (1 to 40) (unknown origin) aggregation assessed as disapperance of fibrillar assembly at 80 uM incubated for 36 hrs by TEM analysis. In outline: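 Aβ1-40 (40 μM) incubated with CuSO4 (40 μM) and test peptide (80 μM) in PBS pH 7.4 at 37 °C for 36 h, then imaged by TEM. Representative image from several repeats.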

The source made the active and inactive calls. The rule behind the calls is not given here. Where a SMILES comes first, the peptide text is derived from it. [ ]: non-standard residue; d: D form. The star is where a group is joined. X1 = CCN(CC)c1ccc2c(-c3ccc(C(=O)*)cc3)c3ccc(N(CC)CC)cc3[o+]c2c1; Sar = CNCC(=O)O

Amyloid-beta precursor protein (Homo sapiens), sequence (P05067 whole entry): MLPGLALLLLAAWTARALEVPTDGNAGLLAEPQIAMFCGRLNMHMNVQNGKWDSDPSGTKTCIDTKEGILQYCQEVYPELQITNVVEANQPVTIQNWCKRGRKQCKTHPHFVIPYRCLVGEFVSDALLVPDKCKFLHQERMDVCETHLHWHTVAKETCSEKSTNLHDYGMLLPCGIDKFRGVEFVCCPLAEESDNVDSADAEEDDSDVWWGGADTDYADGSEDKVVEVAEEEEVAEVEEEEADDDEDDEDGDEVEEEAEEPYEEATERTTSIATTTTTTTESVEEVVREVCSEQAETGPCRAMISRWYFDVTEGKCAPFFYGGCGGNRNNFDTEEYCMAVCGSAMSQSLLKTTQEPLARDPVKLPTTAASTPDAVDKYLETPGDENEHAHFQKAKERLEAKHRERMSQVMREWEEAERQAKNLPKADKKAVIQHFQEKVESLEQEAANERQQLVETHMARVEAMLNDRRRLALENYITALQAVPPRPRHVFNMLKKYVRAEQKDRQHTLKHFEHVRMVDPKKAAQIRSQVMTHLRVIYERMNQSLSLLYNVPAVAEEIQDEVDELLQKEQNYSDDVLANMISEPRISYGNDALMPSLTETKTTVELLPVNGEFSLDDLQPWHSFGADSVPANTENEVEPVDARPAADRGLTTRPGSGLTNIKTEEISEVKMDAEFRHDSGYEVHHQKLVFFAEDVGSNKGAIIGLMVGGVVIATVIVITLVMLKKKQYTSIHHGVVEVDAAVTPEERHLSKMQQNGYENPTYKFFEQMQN

In general, inhibition refers to how much of the control response was suppressed. For the molecule `CC(=O)N[C@@H](CCCCN)C(=O)N[C@@H](CC(C)C)C(=O)N[C@H](C(=O)N[C@H](Cc1ccccc1)C(=O)N[C@@H](Cc1ccccc1)C(=O)N[C@@H](C)C(=O)N[C@@H](CCC(N)=O)C(=O)O)C(C)C`, the inhibition stood at 7.9% in data set [1], 15.1% in [2] and 27.2% in data set [3].
The term IC50 denotes the midpoint of a concentration-inhibition curve. Regarding `CCN(CC)c1ccc2c(-c3ccc(C(=O)N(C)CC(=O)NCC(=O)N[C@@H](Cc4ccc(O)cc4)C(=O)N[C@@H](CCC(=O)O)C(=O)N[C@H](C(=O)N[C@@H](Cc4c[nH]cn4)C(=O)N[C@@H](Cc4c[nH]cn4)C(=O)N[C@@H](CCC(N)=O)C(=O)N[C@@H](CCCCN)C(=O)N[C@@H](CC(C)C)C(=O)N[C@H](C(=O)N[C@@H](Cc4ccccc4)C(=O)N[C@@H](Cc4ccccc4)C(=O)N[C@@H](C)C(=O)NCC(N)=O)C(C)C)C(C)C)cc3)c3ccc(N(CC)CC)cc3[o+]c2c1` (X1-[Sar]GYEVHHQKLVFFAG-NH2), in data set [4], the IC50 was 150 µM. For the same molecule, the Drug uptake result in [5] and in data set [6] was “Active” in each case.
Consider `CC(C)C[C@@H]1NC(=O)[C@H](CCCCN)NC(=O)[C@H](CCC(N)=O)NC(=O)[C@H](C)NC(=O)[C@H](Cc2ccccc2)NC(=O)[C@@H](Cc2ccccc2)NC(=O)[C@H](C(C)C)NC1=O`, for which the inhibition in data set [1] stood at 25.2%; in data set [7], 74%; in data set [10] it was 74%; in data set [2], 47.9%; in data set [3] it was 73.7%. The inhibition result in [8] and in data set [9] was “Active” in each case.
On to `CC(C)C[C@@H]1NC(=O)[C@H](CCCCNC(=O)c2ccccn2)NC(=O)[C@H](CCCCNC(=S)Nc2ccc(-c3c4ccc(=O)cc-4oc4cc(O)ccc34)c(C(=O)O)c2)NC(=O)[C@H](CCC(N)=O)NC(=O)[C@H](C)NC(=O)[C@H](Cc2ccccc2)NC(=O)[C@@H](Cc2ccccc2)NC(=O)[C@H](C(C)C)NC1=O`, for which the OD in the data set listed under Homo sapiens [11] is 604 nm. Further, the half-maximal inhibitory concentration (IC50) in [4] stood at 200 µM. For the same molecule, the Drug uptake entry in data set [12] and in [13] was “Active” throughout.
As for `CC(C)C[C@@H]1NC(=O)[C@H](CCCCNC(=O)c2ccccn2)NC(=O)[C@H](CCC(N)=O)NC(=O)[C@H](C)NC(=O)[C@H](Cc2ccccc2)NC(=O)[C@@H](Cc2ccccc2)NC(=O)[C@H](C(C)C)NC1=O`, the inhibition in data set [1] is 32.4%; in data set [7], 85%; in data set [18] it was “Tde”; in data set [10], 85%; in data set [2] it was 52.6%; in [3] it was 85.6%. In addition, the inhibition result (in [14]; in [8]; in data set [9]; in data set [22]; in the data set with Lipid bilayer; in data set [24]) was “Active” in each case. Further, the OD in data set [15] worked out at 270 nm; in data set [17] it was 271 nm; in [19], 267 nm; in data set [23], 268 nm. In the data set filed under Homo sapiens [16], the Activity was 84.3%. The result in [20] and in [21] was Active.
